{"source": "ChEMBL document CHEMBL1145138", "about": "“Design and synthesis of 4-azaindoles as inhibitors of p38 MAP kinase” (J Med Chem, 2003)", "key": {"[1]": {"test": "T 1/2 at a dose of 10 mg/Kg administered intravenously in female hanover-wistar rat", "type": "ADME, organism-based", "conditions": "in vivo, iv", "procedure,_shortened": "(§1)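 Female Wistar/Han rats weighing 180–220 g, 3 per dose regime, received a single 10 mg/kg IV bolus in 50% cyclodextran/water. Blood was drawn under CO₂:O₂ (60:40) via orbital sinus or cardiac puncture at 1, 3, 6, 8 and 24 h. Plasma was protein-precipitated with acetonitrile, diluted in 50 mM formate buffer and quantified by LC/MS.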"}, "[2]": {"test": "T max at a dose of 10 mg/Kg administered perorally in female hanover-wistar rat", "type": "ADME, organism-based", "conditions": "in vivo, po", "procedure,_shortened": "(§2)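 Female Wistar/Han rats (180–220 g, n=3 per regime) received a single 10 mg/kg oral suspension in 0.9% NaCl, 0.5% Na-CMC, 0.4% polysorbate 80 and 0.9% benzyl alcohol. Blood was taken at 1, 3, 6, 8 and 24 h by orbital sinus or cardiac puncture. Plasma drug was measured by LC/MS after acetonitrile precipitation; the comparison arm was a 10 mg/kg IV bolus.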"}, "[3]": {"test": "Bioavailability at a dose of 10 mg/Kg administered perorally in female hanover-wistar rat", "type": "ADME, organism-based", "conditions": "in vivo, po", "procedure,_shortened": "as §2"}, "[4]": {"test": "CL at a dose of 10 mg/Kg administered intravenously in female hanover-wistar rat", "type": "ADME, organism-based", "conditions": "in vivo, iv", "procedure,_shortened": "as §1"}, "[5]": {"test": "C max at a dose of 10 mg/Kg administered intravenously in female hanover-wistar rat", "type": "ADME, organism-based", "design": "dose 10 mg/Kg, route intravenous", "conditions": "in vivo, iv", "procedure,_shortened": "as §1"}, "[6]": {"test": "C max at a dose of 10 mg/Kg administered perorally in female hanover-wistar rat", "type": "ADME, organism-based", "design": "dose 10 mg/Kg, route oral", "conditions": "in vivo, po", "procedure,_shortened": "as §2"}, "[7]": {"test": "Partition coefficient (logP)", "type": "physicochemical", "conditions": "octanol/water"}, "Homo sapiens": {"species_on_record": "Homo sapiens", "test": "Caco-2 permeability was determined; activity value is 5.8*10e-5", "type": "ADME"}, "[8]": {"target": "Cyclin-dependent kinase 1 (Homo sapiens, UniProt P06493)", "sequence (P06493 whole entry)": "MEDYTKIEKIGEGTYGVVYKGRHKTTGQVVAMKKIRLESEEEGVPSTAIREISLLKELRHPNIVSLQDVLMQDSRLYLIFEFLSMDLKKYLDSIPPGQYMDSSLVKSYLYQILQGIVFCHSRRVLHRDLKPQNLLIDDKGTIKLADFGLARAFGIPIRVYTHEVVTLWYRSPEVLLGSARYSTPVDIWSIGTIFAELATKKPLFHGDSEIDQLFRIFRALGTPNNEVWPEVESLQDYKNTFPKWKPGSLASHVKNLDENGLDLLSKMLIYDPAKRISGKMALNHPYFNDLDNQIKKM", "test": "Inhibition of Cyclin-dependent kinase 1"}, "[9]": {"target": "Cyclin-dependent kinase 2 (Homo sapiens, UniProt P24941)", "test": "Inhibition of Cyclin-dependent kinase 2"}, "[10]": {"target": "Cyclin-dependent kinase 3 (Homo sapiens, UniProt Q00526)", "sequence (Q00526 whole entry)": "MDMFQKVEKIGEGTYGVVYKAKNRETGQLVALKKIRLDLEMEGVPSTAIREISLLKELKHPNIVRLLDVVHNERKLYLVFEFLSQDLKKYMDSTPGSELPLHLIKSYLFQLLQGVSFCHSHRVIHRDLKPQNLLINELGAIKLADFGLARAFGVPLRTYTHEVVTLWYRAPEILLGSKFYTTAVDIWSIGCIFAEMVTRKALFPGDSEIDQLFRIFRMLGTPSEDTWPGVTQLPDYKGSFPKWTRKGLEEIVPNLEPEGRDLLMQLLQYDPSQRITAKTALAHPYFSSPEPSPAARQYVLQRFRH", "test": "Inhibition of Cyclin-dependent kinase 3"}, "[11]": {"target": "Cyclin-dependent kinase 4 (Homo sapiens, UniProt P11802)", "sequence (P11802 whole entry)": "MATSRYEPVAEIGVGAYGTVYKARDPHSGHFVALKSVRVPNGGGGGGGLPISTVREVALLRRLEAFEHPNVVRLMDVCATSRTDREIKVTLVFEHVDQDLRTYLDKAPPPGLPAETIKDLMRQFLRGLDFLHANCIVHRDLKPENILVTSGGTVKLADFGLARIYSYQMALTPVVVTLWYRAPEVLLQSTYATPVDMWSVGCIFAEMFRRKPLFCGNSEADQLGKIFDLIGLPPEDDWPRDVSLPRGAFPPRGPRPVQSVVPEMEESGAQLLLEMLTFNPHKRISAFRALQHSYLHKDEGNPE", "test": "Inhibition of Cyclin-dependent kinase 4"}, "[12]": {"target": "T1, Interleukin-1 receptor-associated kinase 4 (Homo sapiens, UniProt Q9NWZ3)", "T1 sequence (Q9NWZ3 whole entry)": "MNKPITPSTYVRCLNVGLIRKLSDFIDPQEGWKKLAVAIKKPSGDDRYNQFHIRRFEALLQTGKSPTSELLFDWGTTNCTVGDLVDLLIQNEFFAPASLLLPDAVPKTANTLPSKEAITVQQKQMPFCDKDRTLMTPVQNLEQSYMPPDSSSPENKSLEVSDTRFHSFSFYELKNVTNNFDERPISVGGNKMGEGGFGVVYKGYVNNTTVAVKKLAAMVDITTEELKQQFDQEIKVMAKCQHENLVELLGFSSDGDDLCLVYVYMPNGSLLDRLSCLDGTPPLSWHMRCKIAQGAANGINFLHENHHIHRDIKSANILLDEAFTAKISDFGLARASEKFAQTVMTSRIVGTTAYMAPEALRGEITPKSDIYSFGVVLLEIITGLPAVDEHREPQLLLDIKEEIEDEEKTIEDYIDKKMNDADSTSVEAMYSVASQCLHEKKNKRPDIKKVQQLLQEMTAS", "test": "Inhibition of Interleukin-1 receptor-associated kinase-4"}, "MAP kinase p38 [13]": {"target": "T2, MAP kinase p38 (Homo sapiens, UniProt O15264+Q15759+Q16539+P53778)", "test": "Inhibition of LPS-induced p38-related IL1-beta production in human white blood cells", "type": "functional, cell-based", "procedure,_shortened": "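Heparinized whole blood from donors medication-free for at least 14 days. Compounds came from a 6 mM DMSO stock, six 3-fold serial dilutions in DMSO, then diluted 1/20 in RPMI and run in triplicate. Blood was preincubated with compound 30 min at 37 °C, then stimulated with E. coli 0127:B8 LPS at 0.5 μg/mL final overnight at 37 °C, 5% CO₂. Plasma IL-1β was measured by ELISA.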"}, "[14]": {"target": "MAP kinase-activated protein kinase 2 (Homo sapiens, UniProt P49137)", "sequence (P49137 whole entry)": "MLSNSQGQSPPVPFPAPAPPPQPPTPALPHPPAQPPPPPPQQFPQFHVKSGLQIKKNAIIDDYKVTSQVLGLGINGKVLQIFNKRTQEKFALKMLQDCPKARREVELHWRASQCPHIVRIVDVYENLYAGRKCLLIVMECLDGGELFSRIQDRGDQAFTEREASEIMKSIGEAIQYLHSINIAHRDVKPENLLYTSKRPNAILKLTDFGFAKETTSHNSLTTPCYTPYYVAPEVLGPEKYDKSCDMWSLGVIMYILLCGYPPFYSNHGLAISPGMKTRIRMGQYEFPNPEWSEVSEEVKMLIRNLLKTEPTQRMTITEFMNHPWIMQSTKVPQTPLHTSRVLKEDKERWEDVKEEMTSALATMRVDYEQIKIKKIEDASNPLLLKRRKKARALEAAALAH", "test": "Inhibition of MAP kinase-activated protein kinase 2"}, "[15]": {"target": "T3, Mitogen-activated protein kinase 14 (Homo sapiens, UniProt Q16539)", "T3 sequence (Q16539 whole entry)": "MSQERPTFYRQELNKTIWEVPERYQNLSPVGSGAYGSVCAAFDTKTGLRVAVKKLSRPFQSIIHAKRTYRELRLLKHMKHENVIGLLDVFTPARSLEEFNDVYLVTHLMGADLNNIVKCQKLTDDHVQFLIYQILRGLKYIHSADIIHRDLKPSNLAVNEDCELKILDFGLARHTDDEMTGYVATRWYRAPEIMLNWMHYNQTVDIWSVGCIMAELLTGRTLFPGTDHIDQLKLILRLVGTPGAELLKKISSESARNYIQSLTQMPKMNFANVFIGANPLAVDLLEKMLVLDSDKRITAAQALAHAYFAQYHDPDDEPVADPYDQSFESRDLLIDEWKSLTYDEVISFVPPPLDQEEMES", "test": "In vitro inhibitory concentration against Mitogen-activated protein kinase p38 alpha"}, "[16]": {"target": "T3, Mitogen-activated protein kinase 14", "test": "Inhibition of Mitogen-activated protein kinase p38 alpha", "procedure,_shortened": "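Human recombinant active p38α (5 nM) in MOPS pH 7.4 buffer (40 mM MgCl₂, 1 mM DTT, β-glycerophosphate, EGTA, orthovanadate) was preincubated 10 min at room temperature with compound (0–10 μM, DMSO). Reaction was started with γ-[³³P]ATP (50 μM) and MBP (35 μM), run 30 min at 30 °C, then captured on phosphocellulose, acid-washed and counted. IC50 was fitted as fractional activity = 1/([I]/IC50 + 1).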"}, "[17]": {"target": "Mitogen-activated protein kinase; ERK1/ERK2 (Homo sapiens, UniProt P27361+P28482)", "test": "Inhibition of Mitogen-activated protein kinase ERK", "type": "protein assay"}, "[18]": {"target": "cAMP-dependent protein kinase (PKA) (Homo sapiens, UniProt P22694+P17612+P22612)", "test": "Inhibition of Protein kinase A (PKA)", "type": "protein assay"}, "Protein kinase C (PKC)": {"target": "Protein kinase C (PKC)", "test": "Inhibition of Protein kinase C", "type": "protein assay"}, "Rattus norvegicus": {"species_on_record": "Rattus norvegicus", "test": "Effective dose against LPS stimulated TNF alpha production in rats", "type": "functional", "procedure,_shortened": "(§3)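 Female Wistar/Han rats, 8 per group, were dosed orally at −30 min with compound in CMC vehicle (0.9% NaCl, 0.5% Na-CMC, 0.4% polysorbate 80, 0.9% benzyl alcohol) or with vehicle alone. LPS 50 μg/kg was given ip at 0 h. At 1.5 h, blood was taken by cardiocentesis after CO₂ euthanasia, and serum TNFα was measured by ELISA against vehicle controls.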"}, "[19]": {"target": "Mitogen-activated protein kinase 14 (Rattus norvegicus) (UniProt P70618)", "sequence (P70618 whole entry)": "as the sequence (Q16539 whole entry) above, with I17V, L48H, T263A, D321E, L332F counted along it", "test": "In vivo percent inhibition of LPS stimulated TNF alpha synthesis in rat at a concentration of 30 mg/kg", "type": "functional, organism-based", "design": "dose 30 mg/kg", "procedure,_shortened": "as §3"}, "MAP kinase p38 [20]": {"target": "T2, MAP kinase p38", "test": "In vitro inhibition of LPS induced p38-related TNFalpha release by THP-1 cells", "type": "functional, cell-based", "procedure,_shortened": "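THP-1 cells at 2.5×10⁶ cells/mL in RPMI with 15% FBS and 0.02 mM 2-mercaptoethanol were preincubated 30 min at 37 °C with compound in DMSO-containing medium (DMSO stated as 5% final). LPS was then added at 0.5 μg/mL final for a further 2 h. Supernatant TNFα was read by trapping ELISA with two anti-TNFα antibodies.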"}, "[21]": {"target": "Vascular endothelial growth factor receptor 2 (Homo sapiens, UniProt P35968)", "sequence (P35968 whole entry)": "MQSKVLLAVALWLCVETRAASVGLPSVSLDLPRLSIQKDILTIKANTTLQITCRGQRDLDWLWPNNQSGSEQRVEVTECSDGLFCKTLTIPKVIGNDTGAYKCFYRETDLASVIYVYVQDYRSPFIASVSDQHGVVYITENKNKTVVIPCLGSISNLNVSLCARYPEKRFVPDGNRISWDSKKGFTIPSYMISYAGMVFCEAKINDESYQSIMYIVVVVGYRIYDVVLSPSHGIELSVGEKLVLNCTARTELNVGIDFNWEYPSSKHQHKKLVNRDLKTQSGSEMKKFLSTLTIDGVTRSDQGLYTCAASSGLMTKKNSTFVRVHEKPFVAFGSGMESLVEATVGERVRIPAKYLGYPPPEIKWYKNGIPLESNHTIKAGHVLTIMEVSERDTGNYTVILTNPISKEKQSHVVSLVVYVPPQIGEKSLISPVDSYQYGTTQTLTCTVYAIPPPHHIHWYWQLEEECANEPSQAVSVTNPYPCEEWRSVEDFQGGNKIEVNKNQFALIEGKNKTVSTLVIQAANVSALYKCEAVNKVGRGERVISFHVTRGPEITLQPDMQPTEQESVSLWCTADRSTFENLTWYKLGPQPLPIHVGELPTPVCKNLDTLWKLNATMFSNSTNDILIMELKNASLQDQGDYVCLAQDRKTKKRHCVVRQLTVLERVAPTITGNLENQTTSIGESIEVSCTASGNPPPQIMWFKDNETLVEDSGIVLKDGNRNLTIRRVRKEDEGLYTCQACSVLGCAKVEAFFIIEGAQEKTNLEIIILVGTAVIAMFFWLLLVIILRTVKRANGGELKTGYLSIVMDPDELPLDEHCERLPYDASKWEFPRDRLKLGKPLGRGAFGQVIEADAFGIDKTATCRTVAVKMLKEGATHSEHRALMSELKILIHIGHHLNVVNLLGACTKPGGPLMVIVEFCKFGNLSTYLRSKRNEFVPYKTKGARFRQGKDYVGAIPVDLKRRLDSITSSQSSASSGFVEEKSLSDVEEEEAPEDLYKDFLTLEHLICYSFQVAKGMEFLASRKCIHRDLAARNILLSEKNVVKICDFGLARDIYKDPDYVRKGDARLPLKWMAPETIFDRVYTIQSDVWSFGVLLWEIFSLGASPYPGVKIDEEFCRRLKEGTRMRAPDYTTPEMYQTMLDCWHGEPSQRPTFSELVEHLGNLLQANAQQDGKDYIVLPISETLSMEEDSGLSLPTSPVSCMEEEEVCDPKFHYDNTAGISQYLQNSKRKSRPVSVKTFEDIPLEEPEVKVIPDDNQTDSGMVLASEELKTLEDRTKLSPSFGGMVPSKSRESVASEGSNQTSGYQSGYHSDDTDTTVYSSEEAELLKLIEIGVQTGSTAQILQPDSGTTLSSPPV", "test": "Inhibition of Vascular endothelial growth factor receptor 2"}, "[22]": {"target": "Mitogen-activated protein kinase 8 (Homo sapiens, UniProt P45983)", "sequence (P45983 whole entry)": "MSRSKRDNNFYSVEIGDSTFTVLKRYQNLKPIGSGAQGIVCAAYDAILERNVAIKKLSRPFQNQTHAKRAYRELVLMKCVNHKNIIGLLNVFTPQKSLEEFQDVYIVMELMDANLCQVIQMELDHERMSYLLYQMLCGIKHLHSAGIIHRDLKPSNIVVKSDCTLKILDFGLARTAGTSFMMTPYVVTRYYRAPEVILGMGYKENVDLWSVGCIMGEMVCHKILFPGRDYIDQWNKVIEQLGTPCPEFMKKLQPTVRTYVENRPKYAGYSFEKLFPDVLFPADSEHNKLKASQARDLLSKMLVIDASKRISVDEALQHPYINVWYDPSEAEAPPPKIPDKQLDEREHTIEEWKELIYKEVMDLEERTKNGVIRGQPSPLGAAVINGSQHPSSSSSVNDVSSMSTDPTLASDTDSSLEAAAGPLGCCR", "test": "Inhibition of c-Jun N-terminal kinase 1"}, "[23]": {"target": "Interleukin-1 receptor-associated kinase 1 (Homo sapiens, UniProt P51617)", "sequence (P51617 whole entry)": "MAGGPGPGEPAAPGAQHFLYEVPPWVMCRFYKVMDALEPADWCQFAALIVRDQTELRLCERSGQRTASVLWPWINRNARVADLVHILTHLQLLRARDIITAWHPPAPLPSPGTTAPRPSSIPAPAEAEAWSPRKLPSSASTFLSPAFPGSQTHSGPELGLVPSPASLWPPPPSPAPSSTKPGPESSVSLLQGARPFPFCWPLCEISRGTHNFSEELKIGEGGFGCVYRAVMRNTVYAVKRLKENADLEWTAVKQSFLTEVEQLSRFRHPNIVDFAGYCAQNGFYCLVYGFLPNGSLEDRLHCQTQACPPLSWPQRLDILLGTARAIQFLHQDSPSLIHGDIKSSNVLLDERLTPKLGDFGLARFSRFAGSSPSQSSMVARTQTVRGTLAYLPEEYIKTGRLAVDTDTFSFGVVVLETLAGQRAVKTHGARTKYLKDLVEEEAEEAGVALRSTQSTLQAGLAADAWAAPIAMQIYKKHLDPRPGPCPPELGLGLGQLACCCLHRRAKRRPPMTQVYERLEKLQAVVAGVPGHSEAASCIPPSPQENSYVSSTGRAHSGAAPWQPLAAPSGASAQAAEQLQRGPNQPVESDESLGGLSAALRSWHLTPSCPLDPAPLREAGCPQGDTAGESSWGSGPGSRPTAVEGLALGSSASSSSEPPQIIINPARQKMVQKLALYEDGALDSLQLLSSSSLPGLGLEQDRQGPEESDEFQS", "test": "Inhibition of interleukin-1 receptor-associated kinase 1"}}, "note": "pIC50: −log10 of the molar value.", "data": [{"smiles": "C[C@H](O)CNc1cc(-c2[nH]c3cccnc3c2-c2ccc(F)cc2)ccn1", "values": [{"measurement": "half-life", "setting": "[1]", "value": 1.1, "unit": "h"}, {"measurement": "Tmax", "setting": "[2]", "value": 1, "unit": "h"}, {"measurement": "bioavailability", "setting": "[3]", "value": 85.6, "unit": "%"}, {"measurement": "clearance", "setting": "[4]", "value": 20, "unit": "mL/min/kg"}, {"measurement": "Cmax", "setting": "[5]", "value": 10.3, "unit": "µM"}, {"measurement": "Cmax", "setting": "[6]", "value": 6.9, "unit": "µM"}, {"measurement": "logP", "setting": "[7]", "value": 3.5}, {"measurement": "Cell permeation", "setting": "Homo sapiens", "value": "Permeable"}, {"measurement": "pIC50", "setting": "[8]", "value": "< 4.60"}, {"measurement": "pIC50", "setting": "[9]", "value": "< 4.60"}, {"measurement": "pIC50", "setting": "[10]", "value": "< 4.60"}, {"measurement": "pIC50", "setting": "[11]", "value": "< 4.60"}, {"measurement": "pIC50", "setting": "[12]", "value": "< 4.52"}, {"measurement": "IC50", "setting": "MAP kinase p38 [13]", "value": 0.21, "unit": "µM"}, {"measurement": "pIC50", "setting": "[14]", "value": "< 4.52"}, {"measurement": "pIC50", "setting": "[15]", "value": 9.00}, {"measurement": "pIC50", "setting": "[16]", "value": 8.89}, {"measurement": "IC50", "setting": "[17]", "value": "> 10", "unit": "µM"}, {"measurement": "IC50", "setting": "[18]", "value": "> 10", "unit": "µM"}, {"measurement": "IC50", "setting": "Protein kinase C (PKC)", "value": "> 10", "unit": "µM"}, {"measurement": "ED50", "setting": "Rattus norvegicus", "value": 2, "unit": "mg/kg"}, {"measurement": "inhibition", "setting": "[19]", "value": 88, "unit": "%"}, {"measurement": "IC50", "setting": "MAP kinase p38 [20]", "value": 0.0017, "unit": "µM"}, {"measurement": "pIC50", "setting": "[21]", "value": "< 5.00"}, {"measurement": "pIC50", "setting": "[22]", "value": "< 5.00"}, {"measurement": "pIC50", "setting": "[23]", "value": "< 4.52"}]}]}
